Source: ChEMBL document CHEMBL4689842, “EUbOPEN Chemogenomics Library wave 1” (2021)
Several values for one entry are separate records, joined by “and”; a condition that tells them apart may be missing. Identical values can stand only once.

Columns and labels:
Fibroblast = experiment: Incucyte cell viability with human fibroblast; type: toxicity, cell-based; settings: 10 µM, compound concentration 10 uM; note: filed as whole numbers so only -1 and 0 and 1 occur
HEK-293T = experiment: Multiplex assay against HEK293T; type: toxicity, cell-based; settings: human;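 for Population Tubulin-Different-Phenotype (%): share of the cells with healthy nuclei that show this phenotype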
How it was run: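 Four dyes were applied at seeding to live cells: Hoechst33342, BioTracker Green Microtubule Cytoskeleton Dye, MitoTracker Red and Annexin V Alexa Fluor 680. Imaging after compound addition used a CQ1 microscope at 37°C and 5% CO2. CellPathfinder machine-learning gating then sorted cells into Hoechst high-intensity objects or normal cells, normal cells into healthy, pyknosed or fragmented nuclei, and pyknosed cells into mitotic or apoptotic, with tubulin, mitochondrial-mass and membrane-permeability phenotypes given as per cents of healthy-nucleus cells.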

[1] = 12 h, 1 µM, compound concentration 1 uM, replicate 1
[2] = 12 h, 1 µM, compound concentration 1 uM, replicate 2
[3] = 12 h, 10 µM, compound concentration 10 uM, replicate 1
[4] = 12 h, 10 µM, compound concentration 10 uM, replicate 2
[5] = 24 h, 1 µM, compound concentration 1 uM, replicate 1
[6] = 24 h, 1 µM, compound concentration 1 uM, replicate 2
[7] = 24 h, 10 µM, compound concentration 10 uM, replicate 1
[8] = 24 h, 10 µM, compound concentration 10 uM, replicate 2
[9] = 48 h, 10 µM, compound concentration 10 uM, replicate 1
[10] = 48 h, 10 µM, compound concentration 10 uM, replicate 2

SMILES: Cc1c(Nc2ccc(S(=O)(=O)N3CCN(C)CC3)cc2F)nc2ccc(-c3cnn(C4CC4)c3)cn2c1=O
- Growth Rate (Fibroblast; 0 h, replicate number 1, timepoint 0 hours): 0
- Growth Rate (Fibroblast; 12 h, replicate number 1, timepoint 12 hours): 1
- Growth Rate (Fibroblast; 18 h, replicate number 1, timepoint 18 hours): 1
- Growth Rate (Fibroblast; 24 h, replicate number 1, timepoint 24 hours): 1
- Population Apoptotic (%) (HEK-293T; [1]): 19%
- Population Fragmented Nuclei (%) (HEK-293T; [1]): 13%
- Population Healthy Nuclei (%) (HEK-293T; [1]): 67%
- Population Hoechst High Intensity Objects (%) (HEK-293T; [1]): 9%
- Population Membrane Permeable-Phenotype (%) (HEK-293T; [1]): 4%
- Population Mitochondria Different-Phenotype (%) (HEK-293T; [1]): 6%
- Population Mitotic Cells (%) (HEK-293T; [1]): 80%
- Population Normal (%) (HEK-293T; [1]): 90%
- Population Pyknosed Nuclei (%) (HEK-293T; [1]): 18%
- Population Tubulin-Different-Phenotype (%) (HEK-293T; [1]): 6%
- Total Cell Count (HEK-293T; [1]): 755
- Population Apoptotic (%) (HEK-293T; [2]): 10%
- Population Fragmented Nuclei (%) (HEK-293T; [2]): 7%
- Population Healthy Nuclei (%) (HEK-293T; [2]): 87%
- Population Hoechst High Intensity Objects (%) (HEK-293T; [2]): 2%
- Population Membrane Permeable-Phenotype (%) (HEK-293T; [2]): 2%
- Population Mitochondria Different-Phenotype (%) (HEK-293T; [2]): 9%
- Population Mitotic Cells (%) (HEK-293T; [2]): 89%
- Population Normal (%) (HEK-293T; [2]): 97%
- Population Pyknosed Nuclei (%) (HEK-293T; [2]): 4%
- Population Tubulin-Different-Phenotype (%) (HEK-293T; [2]): 10%
- Total Cell Count (HEK-293T; [2]): 1860
- Population Apoptotic (%) (HEK-293T; [3]): 43% and 17%
- Population Fragmented Nuclei (%) (HEK-293T; [3]): 44% and 17%
- Population Healthy Nuclei (%) (HEK-293T; [3]): 37% and 61%
- Population Hoechst High Intensity Objects (%) (HEK-293T; [3]): 45% and 18%
- Population Membrane Permeable-Phenotype (%) (HEK-293T; [3]): 2% and 7%
- Population Mitotic Cells (%) (HEK-293T; [3]): 56% and 82%
- Population Normal (%) (HEK-293T; [3]): 54% and 81%
- Population Pyknosed Nuclei (%) (HEK-293T; [3]): 18% and 20%
- Population Tubulin-Different-Phenotype (%) (HEK-293T; [3]): 40% and 15%
- Total Cell Count (HEK-293T; [3]): 1012 and 786
- Population Apoptotic (%) (HEK-293T; [4]): 16% and 6%
- Population Fragmented Nuclei (%) (HEK-293T; [4]): 14% and 9%
- Population Healthy Nuclei (%) (HEK-293T; [4]): 32% and 84%
- Population Hoechst High Intensity Objects (%) (HEK-293T; [4]): 22% and 9%
- Population Membrane Permeable-Phenotype (%) (HEK-293T; [4]): 4% and 8%
- Population Mitotic Cells (%) (HEK-293T; [4]): 83% and 93%
- Population Normal (%) (HEK-293T; [4]): 77% and 90%
- Population Tubulin-Different-Phenotype (%) (HEK-293T; [4]): 64% and 33%
- Population Apoptotic (%) (HEK-293T; [5]): 15%
- Population Fragmented Nuclei (%) (HEK-293T; [5]): 11%
- Population Healthy Nuclei (%) (HEK-293T; [5]): 77%
- Population Hoechst High Intensity Objects (%) (HEK-293T; [5]): 5%
- Population Membrane Permeable-Phenotype (%) (HEK-293T; [5]): 8%
- Population Mitochondria Different-Phenotype (%) (HEK-293T; [5]): 4%
- Population Mitotic Cells (%) (HEK-293T; [5]): 84%
- Population Normal (%) (HEK-293T; [5]): 94%
- Population Pyknosed Nuclei (%) (HEK-293T; [5]): 10%
- Population Tubulin-Different-Phenotype (%) (HEK-293T; [5]): 10%
- Total Cell Count (HEK-293T; [5]): 923
- Population Apoptotic (%) (HEK-293T; [6]): 1%
- Population Fragmented Nuclei (%) (HEK-293T; [6]): 23%
- Population Healthy Nuclei (%) (HEK-293T; [6]): 74%
- Population Hoechst High Intensity Objects (%) (HEK-293T; [6]): 2%
- Population Membrane Permeable-Phenotype (%) (HEK-293T; [6]): 7%
- Population Mitochondria Different-Phenotype (%) (HEK-293T; [6]): 2%
- Population Mitotic Cells (%) (HEK-293T; [6]): 98%
- Population Normal (%) (HEK-293T; [6]): 97%
- Population Pyknosed Nuclei (%) (HEK-293T; [6]): 1%
- Population Tubulin-Different-Phenotype (%) (HEK-293T; [6]): 14%
- Total Cell Count (HEK-293T; [6]): 3127
- Population Apoptotic (%) (HEK-293T; [7]): 41%
- Population Healthy Nuclei (%) (HEK-293T; [7]): 39% and 75%
- Population Membrane Permeable-Phenotype (%) (HEK-293T; [7]): 8%
- Population Mitotic Cells (%) (HEK-293T; [7]): 58% and 76%
- Population Normal (%) (HEK-293T; [7]): 56% and 86%
- Population Pyknosed Nuclei (%) (HEK-293T; [7]): 16% and 12%
- Population Tubulin-Different-Phenotype (%) (HEK-293T; [7]): 51% and 32%
- Total Cell Count (HEK-293T; [7]): 1052 and 818
- Population Fragmented Nuclei (%) (HEK-293T; [8]): 11% and 14%
- Population Healthy Nuclei (%) (HEK-293T; [8]): 42% and 80%
- Population Mitotic Cells (%) (HEK-293T; [8]): 77% and 93%
- Population Normal (%) (HEK-293T; [8]): 75% and 92%
- Population Tubulin-Different-Phenotype (%) (HEK-293T; [8]): 64% and 49%
- Population Apoptotic (%) (HEK-293T; [9]): 44%
- Population Fragmented Nuclei (%) (HEK-293T; [9]): 37%
- Population Healthy Nuclei (%) (HEK-293T; [9]): 47%
- Population Hoechst High Intensity Objects (%) (HEK-293T; [9]): 40%
- Population Membrane Permeable-Phenotype (%) (HEK-293T; [9]): 5%
- Population Mitochondria Different-Phenotype (%) (HEK-293T; [9]): 35%
- Population Mitotic Cells (%) (HEK-293T; [9]): 55%
- Population Normal (%) (HEK-293T; [9]): 59%
- Population Pyknosed Nuclei (%) (HEK-293T; [9]): 14%
- Population Tubulin-Different-Phenotype (%) (HEK-293T; [9]): 58%
- Total Cell Count (HEK-293T; [9]): 1023
- Population Apoptotic (%) (HEK-293T; [10]): 26%
- Population Fragmented Nuclei (%) (HEK-293T; [10]): 12%
- Population Healthy Nuclei (%) (HEK-293T; [10]): 61%
- Population Hoechst High Intensity Objects (%) (HEK-293T; [10]): 19%
- Population Membrane Permeable-Phenotype (%) (HEK-293T; [10]): 12%
- Population Mitotic Cells (%) (HEK-293T; [10]): 73%
- Population Normal (%) (HEK-293T; [10]): 80%
- Population Pyknosed Nuclei (%) (HEK-293T; [10]): 25%
- Population Tubulin-Different-Phenotype (%) (HEK-293T; [10]): 69%
- Total Cell Count (HEK-293T; [10]): 372
